Experimental data reported in ChEMBL document CHEMBL1139333, “Search for new pharmacophores for antimalarial activity. Part I: synthesis and antimalarial activity of new 2-methyl-6-ureido-4-quinolinamides” (Bioorg Med Chem, 2009).
In brackets after ≈: the same amount, converted by molar mass.

Legend:
[1] = Selectivity index, ratio of CC50 for african green monkey (Cercopithecus aethiops) Vero cells to IC50 for Plasmodium falciparum 3D7; type: functional
Plasmodium falciparum [2] = experiment: Antimalarial effect as schizonticidal activity against chloroquine-sensitive Plasmodium falciparum 3D7 after 40 hrs; conditions: 3D7, 40 h
Plasmodium falciparum [3] = experiment: Antimalarial activity against chloroquine-sensitive Plasmodium falciparum 3D7 infected erythrocytes after 72 hrs by MSF assay; conditions: 3D7, 72 h
Plasmodium yoelii [4] = experiment: Antimalarial activity as parasitaemia after 28 days against chloroquine-resistant Plasmodium yoelii N67 infected Swiss mice (Mus musculus) at 50 mg/kg peroral dose over 4 days; type: functional; conditions: route oral
Outline: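 Swiss mice (25 g, either sex, n=5) infected on day 0 with 1 × 10⁶ P. yoelii N67 chloroquine-resistant parasitized cells. Test compounds were given orally as an aqueous suspension at 50 mg/kg from day 0 to 3; vehicle controls were run alongside. Parasitaemia was counted on tail-vein thin smears on days 4, 7, 14, 21 and 28, or until death.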

Plasmodium yoelii [5] = experiment: Antimalarial activity as parasitaemia after 28 days against chloroquine-resistant Plasmodium yoelii N67 infected Swiss mice (Mus musculus) at 50 mg/kg peroral dose over 7 days; type: functional; conditions: route oral

Structure (SMILES) | Selectivity Index [1] | MIC (Plasmodium falciparum [2]) | IC50 (Plasmodium falciparum [3]) | Activity (Plasmodium yoelii [4]) | Activity (Plasmodium yoelii [5])
Cc1cc(NC(=O)c2cccc(Cl)c2)c2cc(NC(=O)Nc3cc(Cl)cc(Cl)c3)ccc2n1 | 187.7 | 2 µg/mL (≈ 4 µM) | 0.218 µg/mL (≈ 0.436 µM) |  | 
Cc1cc(NC(=O)c2ccccc2Cl)c2cc(NC(=O)Nc3ccc(F)cc3)ccc2n1 |  | 50 µg/mL (≈ 111 µM) |  |  | 
Cc1cc(NC(=O)c2ccccc2)c2cc(NC(=O)Nc3ccc(F)cc3)ccc2n1 |  | 10 µg/mL (≈ 24.1 µM) |  |  | 
Cc1cc(NC(=O)c2cccc(Cl)c2)c2cc(NC(=O)Nc3ccc(C)c(Cl)c3)ccc2n1 |  | 10 µg/mL (≈ 20.9 µM) |  |  | 
Cc1cc(NC(=O)c2ccccc2)c2cc(NC(=O)Nc3cccc(C#N)c3)ccc2n1 |  | 10 µg/mL (≈ 23.7 µM) |  |  | 
CCN1CCN(CC(=O)Nc2cc(C)nc3ccc(NC(=O)Nc4ccc(C)c(Cl)c4)cc23)CC1 |  | 0.5 µg/mL (≈ 1.01 µM) | 0.0035 µg/mL (≈ 0.00707 µM) |  | 
Cc1cc(NC(=O)c2cccc(Cl)c2)c2cc(NC(=O)Nc3ccc(F)c(Cl)c3)ccc2n1 | 125.6 |  | 0.0682 µg/mL (≈ 0.141 µM) | 3.76% | 15.5%
Cc1cc(NC(=O)CN2CCN(C)CC2)c2cc(NC(=O)Nc3cccc(C(F)(F)F)c3)ccc2n1 | 2594.9 | 0.25 µg/mL (≈ 0.499 µM) | 0.0008 µg/mL (≈ 0.0016 µM) | 2.5% | 21.9%
Cc1cc(NC(=O)CN2CCCCC2)c2cc(NC(=O)Nc3cccc(C(F)(F)F)c3)ccc2n1 | 214.3 | 0.25 µg/mL (≈ 0.515 µM) | 0.0335 µg/mL (≈ 0.069 µM) |  | 
CC(=O)c1ccc(NC(=O)Nc2ccc3nc(C)cc(NC(=O)c4ccco4)c3c2)cc1 |  | 10 µg/mL (≈ 23.3 µM) |  |  | 
Cc1cc(NC(=O)CN2CCN(C)CC2)c2cc(NC(=O)Nc3cccc(Cl)c3C)ccc2n1 |  | > 10 µg/mL |  |  | 
Cc1cc(NC(=O)CN2CCCCC2)c2cc(NC(=O)Nc3ccc(Cl)c(Cl)c3)ccc2n1 | 524.2 | 0.25 µg/mL (≈ 0.514 µM) | 0.0758 µg/mL (≈ 0.156 µM) |  | 
CC(=O)c1cccc(NC(=O)Nc2ccc3nc(C)cc(NC(=O)c4ccccc4)c3c2)c1 |  | 10 µg/mL (≈ 22.8 µM) |  |  | 
Cc1cc(NC(=O)c2ccco2)c2cc(NC(=O)Nc3ccc(C)c(Cl)c3)ccc2n1 | 524.7 | 0.5 µg/mL (≈ 1.15 µM) | 0.135 µg/mL (≈ 0.31 µM) | 0.61% | 21.1%
CC(=O)c1ccc(NC(=O)Nc2ccc3nc(C)cc(NC(=O)c4ccccc4)c3c2)cc1 |  | 50 µg/mL (≈ 114 µM) |  |  | 
Cc1cc(NC(=O)c2ccccc2Cl)c2cc(NC(=O)Nc3cccc(C(F)(F)F)c3)ccc2n1 |  | 2 µg/mL (≈ 4.01 µM) |  |  | 
Cc1cc(NC(=O)c2cccc(Cl)c2)c2cc(NC(=O)Nc3cccc(Cl)c3)ccc2n1 |  | 50 µg/mL (≈ 107 µM) |  |  | 

Structure (SMILES) | Selectivity Index [1] | MIC (Plasmodium falciparum [2]) | IC50 (Plasmodium falciparum [3]) | Activity (Plasmodium yoelii [4]) | Activity (Plasmodium yoelii [5])
Cc1cc(NC(=O)CN2CCCCC2)c2cc(NC(=O)Nc3ccc(Cl)cc3)ccc2n1 | 64.9 | 0.5 µg/mL (≈ 1.11 µM) | 0.023 µg/mL (≈ 0.0509 µM) |  | 
Cc1cc(NC(=O)c2ccco2)c2cc(NC(=O)Nc3ccc(Br)cc3)ccc2n1 | 1547 | 1 µg/mL (≈ 2.15 µM) | 0.0571 µg/mL (≈ 0.123 µM) |  | 
Cc1cc(NC(=O)c2cccc(Cl)c2)c2cc(NC(=O)Nc3cccc(C#N)c3)ccc2n1 |  | 1 µg/mL (≈ 2.19 µM) |  |  | 
Cc1cc(NC(=O)c2ccccc2Cl)c2cc(NC(=O)Nc3ccc(Br)cc3)ccc2n1 |  | 2 µg/mL (≈ 3.92 µM) |  | 1.9% | 8.8%
Cc1cc(NC(=O)c2cccc(Cl)c2)c2cc(NC(=O)Nc3ccc(F)cc3)ccc2n1 |  | 10 µg/mL (≈ 22.3 µM) |  |  | 
Cc1cc(NC(=O)c2ccccc2)c2cc(NC(=O)Nc3ccc(Cl)cc3)ccc2n1 |  | > 50 µg/mL |  |  | 
Cc1cc(NC(=O)c2ccccc2)c2cc(NC(=O)Nc3ccc(Cl)c(C(F)(F)F)c3)ccc2n1 |  | 1 µg/mL (≈ 2 µM) | 0.0194 µg/mL (≈ 0.0389 µM) |  | 
Cc1cc(NC(=O)c2ccccc2)c2cc(NC(=O)Nc3cccc(Cl)c3)ccc2n1 |  | 50 µg/mL (≈ 116 µM) |  |  | 
Cc1cc(NC(=O)c2ccccc2)c2cc(NC(=O)Nc3ccc(Br)cc3)ccc2n1 |  | 10 µg/mL (≈ 21 µM) |  |  | 
Cc1cc(NC(=O)c2ccccc2Cl)c2cc(NC(=O)Nc3ccc(F)c(Cl)c3)ccc2n1 |  | 10 µg/mL (≈ 20.7 µM) |  |  | 
Cc1cc(NC(=O)c2ccccc2Cl)c2cc(NC(=O)Nc3ccc(Cl)c(C(F)(F)F)c3)ccc2n1 | 270.9 |  | 0.0356 µg/mL (≈ 0.0667 µM) |  | 
Cc1cc(NC(=O)c2cccc(Cl)c2)c2cc(NC(=O)Nc3ccc(Cl)c(Cl)c3)ccc2n1 |  | 10 µg/mL (≈ 20 µM) |  |  | 
Cc1cc(NC(=O)c2ccccc2)c2cc(NC(=O)Nc3cccc(F)c3)ccc2n1 |  | 10 µg/mL (≈ 24.1 µM) |  |  | 
Cc1cc(NC(=O)CN2CCN(C)CC2)c2cc(NC(=O)Nc3ccc(Cl)cc3)ccc2n1 |  | 0.5 µg/mL (≈ 1.07 µM) | 0.005 µg/mL (≈ 0.0107 µM) |  | 
Cc1cc(NC(=O)c2ccccc2)c2cc(NC(=O)Nc3ccc(C)c(Cl)c3)ccc2n1 |  | 2 µg/mL (≈ 4.5 µM) |  |  | 
Cc1cc(NC(=O)c2ccccc2Cl)c2cc(NC(=O)Nc3ccc(C)c(Cl)c3)ccc2n1 | 205.1 | 1 µg/mL (≈ 2.09 µM) | 0.0445 µg/mL (≈ 0.0928 µM) | 2.15% | 5.08%
Cc1cc(NC(=O)c2cccc(Cl)c2)c2cc(NC(=O)Nc3ccc(Br)cc3)ccc2n1 |  | 2 µg/mL (≈ 3.92 µM) |  |  | 
